Source: ChEMBL document CHEMBL1124397, “A novel class of "GABAergic" agents: 1-aryl-3-(aminoalkylidene)oxindoles” (J Med Chem, 1989)

Assays:
[1] = test system: Mus musculus; assay: (§1) Toxicity was measured in mouse by intraperitoneal administration; type: organism-based; conditions: in vivo, ip
In short: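 Mice were dosed intraperitoneally and observed for 7 days after drug administration to estimate the LD50.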

[2] = test system: Mus musculus; assay: Activity to antagonise mercaptopropionic acid (MPA) induced convulsions in mouse after subcutaneous administration; type: functional; conditions: sc
In short: (§2)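 Male Swiss CD mice (17–21 g), fasted 18 h, in groups of five. […] One hour later MPA 32 mg/kg ip. Protection meant no convulsions during 10 min of observation.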

[3] = test system: Mus musculus; assay: Activity tested to antagonise cyclic GMP after administration of isoniazid in mouse brain; type: functional
[4] = Toxicity measured in mouse by subcutaneous administration; type: organism-based; conditions: in vivo, sc
In short: (§3)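 Mouse LD50 in mg/kg after sc or ip dosing, by the route named in each line.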

[5] = test system: Mus musculus; assay: Compound was tested for enhancement of [3H]Flunitrazepam ([3H]FNP) binding to mouse brain after intraperitoneal administration at a dose of 1000uM/kg, expressed as percent of control; type: functional
In short: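 Groups of five mice got the test compound or vehicle ip at the stated dose, 1 h (60 min) before iv [3H]FNP at 200 μCi/kg. Mice were killed by cervical dislocation 20 min after [3H]FNP. Brains were frozen, weighed and homogenized in 40 volumes ice-cold 50 mM Tris-HCl pH 7.7. Triplicate 1.0-mL samples were filtered on glass fiber and washed with cold buffer. Bound radioactivity was counted and expressed as % of vehicle-treated mice.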

[6] = molecular target: GABA-A receptor; anion channel (Rattus norvegicus) (UniProt O09028+P15431+P18506+P18508+P19969+P20236+P23574+P23576+P28471+P28473+P30191+P62813+P63079+P63138+Q91ZM7+Q9ES14); assay: Antagonism of mercaptopropionic acid (MPA) induced convulsions in mouse; type: functional, organism-based
[7] = as §1; conditions: in vivo, ip; in short: as §3
[8] = Toxicity was measured in mouse by intraperitoneal administration; value ranges from 3.2-10; conditions: in vivo, ip; in short: as §3
[9] = test system: Mus musculus; assay: Compound was tested for enhancement of [3H]Flunitrazepam ([3H]FNP) binding to mouse brain after intraperitoneal administration at a dose of 10 uM/kg, expressed as percent of control; type: functional
In short: (§4)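 Mice in groups of five received test compound or vehicle ip 1 h before 200 μCi/kg [3H]FNP iv and were killed 20 min later. Brains were homogenized in 40 volumes of ice-cold 50 mM Tris-HCl pH 7.7. Triplicate 1.0-mL samples were filtered on glass fiber, washed with cold buffer and counted. Bound FNP is given as % of vehicle-treated mice.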

[10] = test system: P23576; assay: Administered at a dose 320 umol/kg intraperitoneally before [3H]Flunitrazepam ([3H]-FNP) in mouse brain expressed as percent of control; type: functional, tissue-based; in short: as §4
[11] = test system: Mus musculus; assay: Activity to antagonise mercaptopropionic acid (MPA) induced convulsions in mouse after intraperitoneal administration; type: functional; conditions: ip
[12] = test system: Mus musculus; assay: Compound was tested for enhancement of [3H]flunitrazepam ([3H]-FNP) binding to mouse brain after intraperitoneal administration at a dose of 100uM/kg, expressed as percent of control; type: functional; in short: as §4
[13] = test system: Mus musculus; assay: Compound was tested for enhancement of [3H]Flunitrazepam ([3H]FNP) binding to mouse brain after intraperitoneal administration at a dose of 32uM/kg, expressed as percent of control; type: functional; in short: as §4
[14] = test system: Mus musculus; assay: Activity to antagonise mercaptopropionic acid (MPA) induced convulsions in mouse after subcutaneous administration; the value ranges from 32-100; type: functional; conditions: sc; in short: as §2
[15] = test system: Mus musculus; assay: Compound was tested for enhancement of [3H]Flunitrazepam ([3H]-FNP) binding to mouse brain after intraperitoneal administration at a dose of 3.2uM/kg, expressed as percent of control; type: functional; in short: as §4
[16] = test system: Mus musculus; assay: Activity to antagonise cyclic GMP after administration of isoniazid in mouse brain; value ranges from 0.3-1; type: functional
[17] = test system: Mus musculus; assay: Ability to displace [3H]Flunitrazepam ([3H]FNP) binding to mouse brain after intraperitoneal administration at a dose 32uMl/kg, expressed as percent of control; type: functional; in short: as §4
[18] = test system: Mus musculus; assay: Activity to antagonise mercaptopropionic acid (MPA) induced convulsions in mouse after subcutaneous administration; value ranges from 3.2-5.6; type: functional; conditions: sc; in short: as §2
[19] = test system: Mus musculus; assay: Ability to displace [3H]Flunitrazepam ([3H]-FNP) binding to mouse brain after intraperitoneal administration at a dose […]; type: functional
[20] = Ability to displace [3H]flunitrazepam ([3H]-FNP) binding to mouse brain after intraperitoneal administration at a dose 320 umol/kg; type: functional, organism-based; conditions: at 320 µmol/kg
In short: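 Mice in groups of five got test agent or vehicle ip 1 h before iv [3H]FNP at 200 μCi/kg, then were killed 20 min later by cervical dislocation. Brains were frozen and homogenized in 40 volumes of ice-cold 50 mM Tris-HCl pH 7.7. Triplicate samples were filtered on glass fiber, washed with cold buffer and counted. Bound label is expressed as % of vehicle-treated mice.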

[21] = test system: Mus musculus; assay: Activity to antagonise cyclic GMP after administration of isoniazid in mouse brain; value ranges from 0.1-0.3; type: functional

P23576, sequence (P23576 whole entry): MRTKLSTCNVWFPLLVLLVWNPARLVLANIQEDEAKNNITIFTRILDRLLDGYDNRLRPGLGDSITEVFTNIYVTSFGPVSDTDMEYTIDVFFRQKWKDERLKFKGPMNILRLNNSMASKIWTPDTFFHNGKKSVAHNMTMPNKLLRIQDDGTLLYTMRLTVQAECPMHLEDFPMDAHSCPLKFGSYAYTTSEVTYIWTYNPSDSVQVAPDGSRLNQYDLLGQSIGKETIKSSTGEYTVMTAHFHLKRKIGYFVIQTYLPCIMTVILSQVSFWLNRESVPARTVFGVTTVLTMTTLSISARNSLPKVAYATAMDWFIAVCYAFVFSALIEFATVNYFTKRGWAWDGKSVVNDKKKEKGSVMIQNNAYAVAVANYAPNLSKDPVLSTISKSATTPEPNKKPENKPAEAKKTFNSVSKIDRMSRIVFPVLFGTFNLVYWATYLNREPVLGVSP

SMILES: CCCCNc1c(C(=O)OCC)c(C)nc2c1cnn2CC [TRACAZOLATE]
- ED50 [1]: > 1000 mg/kg
- ED50 [2]: > 100 mg/kg
- ED50 [3]: ~3 mg/kg

SMILES: CCCC(CCC)C(=O)[O-].[Na+] [VALPROATE SODIUM]
- LD50 [4]: > 1000 mg/kg
- Control [5]: 128%
- ED50 [6]: 212 mg/kg
- LD50 [7]: > 1000 mg/kg

SMILES: NCc1cc(O)no1 [MUSCIMOL]
- ED50 [2]: 0.7 mg/kg
- LD50 [4]: 4.2 mg/kg
- ED50 [3]: 1.5 mg/kg
- LD50 [8]: 3.2 mg/kg

SMILES: CN1CCC/C1=C1/C(=O)N(c2cccc(Cl)c2)c2ccccc21
- Control [9]: 105%
- LD50 [4]: > 1000 mg/kg
- ED50 [6]: > 100 mg/kg
- Control [10]: 192%
- ED50 [11]: ~3.2 mg/kg
- Control [12]: 132%
- Control [13]: 105%
- LD50 [7]: > 320 mg/kg

SMILES: COc1cccc(N2C(=O)/C(=C3/CCCN3C)c3ccccc32)c1
- ED50 [14]: 100 mg/kg
- Control [10]: 214%

SMILES: COc1ccc(N2C(=O)/C(=C3/CCCN3C)c3ccccc32)cc1
- LD50 [4]: > 1000 mg/kg
- Control [10]: 211%
- ED50 [11]: ~3.2 mg/kg
- Control [15]: 105%
- Control [12]: 192%
- ED50 [16]: 1 mg/kg
- Control [17]: 103%
- ED50 [18]: 5.6 mg/kg
- Control [13]: 125%
- LD50 [7]: > 320 mg/kg

SMILES: CN1C(=O)CN=C(c2ccccc2)c2cc(Cl)ccc21 [DIAZEPAM]
- ED50 [6]: 0.7 mg/kg
- ED50 [3]: < 0.9 mg/kg
- Control [19]: 66%

SMILES: CN(C)/C=C1\C(=O)N(c2ccc(Cl)c(Cl)c2)c2ccccc21
- ED50 [6]: > 100 mg/kg
- [3H]flunitrazepam binding [20]: 144%
- ED50 [21]: 0.1 mg/kg
